Source: ChEMBL document CHEMBL1145441, “Synthesis and anti-HIV activity of new metabolically stable alkenyldiarylmethane non-nucleoside reverse transcriptase inhibitors incorporating N-methoxy imidoyl halide and 1,2,4-oxadiazole systems” (J Med Chem, 2007)
The source made the active and inactive calls.

Assays:
[1] = Cytotoxicity against mock-infected CEM-SS cells; type: cell-based; conditions: human
Method in brief: (§1)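 Mock-infected CEM-SS or MT-4 cells; CC50 defined as 50% cytotoxic concentration; means of at least two separate experiments.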

[2] = test system: Human immunodeficiency virus 2; assay: Antiviral activity against HIV2 ROD in MT4 cells by MTT assay; type: functional, organism-based
Method in brief: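 HIV-2 strain ROD infection of MT-4 cells; MTT cytoprotection read-out; EC50 is the 50% effective concentration against virus-induced cytopathicity; mean values from at least two separate experiments.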

[3] = test system: Human immunodeficiency virus 1; assay: Antiviral activity against HIV1 RF in CEM-SS cells by XTT assay; type: functional, organism-based; conditions: for EC50: Human immunodeficiency virus 1, RF
Method in brief: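 HIV-1 RF infection of CEM-SS cells, with protection scored by XTT cytoprotection assay; EC50 defined as 50% effective concentration for inhibiting cytopathicity; means of at least two separate experiments.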

[4] = Cytotoxicity against mock-infected MT4 cells; type: cell-based; conditions: human; method in brief: as §1
[5] = Metabolic stability in rat plasma; type: ADME, cell-free
Method in brief: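 Hydrolytic stability in rat plasma in vitro, with 1,1-diphenylethylene or benzophenone as internal standard; samples followed by HPLC; half-life reported in minutes as mean ± SD of at least two separate experiments.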

[6] = target: Human immunodeficiency virus type 1 reverse transcriptase (Human immunodeficiency virus 1, UniProt Q72547); assay: Inhibition of HIV1 recombinant reverse transcriptase
[7] = test system: Human immunodeficiency virus 1; assay: Antiviral activity against HIV1 3B in MT4 cells by MTT assay; type: functional, organism-based; conditions: for EC50: Human immunodeficiency virus 1, 3B
Method in brief: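 Cytoprotection read-out by MTT in MT-4 cells infected with HIV-1 strain IIIB; EC50 taken as the concentration giving 50% inhibition of viral cytopathicity; means of at least two separate experiments.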

| SMILES | half-life [5] [h] | IC50 [6] [µM] | CC50 [1] [µM] | Activity [2] | EC50 [3] [µM] | CC50 [4] [µM] | EC50 [7] [µM] | Activity [3] | Activity [7] |
| --- | --- | --- | --- | --- | --- | --- | --- | --- | --- |
| COC(=O)CCC/C=C(\c1cc(C)c(OC)c(C(=O)OC)c1)c1cc(C)c2oc(=O)n(C)c2c1 | 0.0217 | 0.02 | 5.1 | inactive | 0.02 | 16.9 | – | – | – |
| CONC(=O)CCC/C=C(\c1cc(C)c(OC)c(C(=O)NOC)c1)c1cc(C)c2oc(=O)n(C)c2c1 | – | > 100 | 5.4 | inactive | – | 18.4 | – | inactive | inactive |
| CONC(=O)c1cc(/C(=C\CCCC(=O)OC(C)(C)C)c2cc(C)c3oc(=O)n(C)c3c2)cc(C)c1OC | – | > 100 | 5.2 | inactive | – | 16.8 | – | inactive | inactive |
| COC(=O)CCCC=C(c1cc(C)c(OC)c(C(=O)OC)c1)c1cc(C)c(OC)c(C(=O)OC)c1 | 0.0127 | 1 | 6 | inactive | 0.25 | 6.1 | – | – | – |

More lines, main results first:

| half-life [5] [h] | IC50 [6] [µM] | SMILES | CC50 [1] [µM] | Activity [2] | EC50 [3] [µM] | CC50 [4] [µM] | EC50 [7] [µM] | Activity [3] | Activity [7] |
| --- | --- | --- | --- | --- | --- | --- | --- | --- | --- |
| 60.7 | 0.67 | CO/N=C(\F)c1cc(/C(=C\CCCc2nc(C)no2)c2cc(C)c3oc(=O)n(C)c3c2)cc(C)c1OC | 2.9 | inactive | 0.7 | 12.4 | 0.24 | – | – |
| 82.8 | 0.6 | CO/N=C(\Cl)CCC/C=C(\c1cc(C)c(OC)c(/C(Cl)=N/OC)c1)c1cc(C)c2oc(=O)n(C)c2c1 | 1.3 | inactive | – | 3.9 | – | inactive | – |
| 0.153 | 0.55 | CO/N=C(\F)c1cc(/C(=C\CCCC(=O)OC)c2cc(C)c3oc(=O)n(C)c3c2)cc(C)c1OC | 3.9 | inactive | 0.5 | 21 | 0.29 | – | – |
| 2.6 | 0.85 | CO/N=C(\Br)CCC/C=C(\c1cc(C)c(OC)c(/C(Br)=N/OC)c1)c1cc(C)c2oc(=O)n(C)c2c1 | 2.1 | inactive | – | 13.3 | 6.3 | inactive | – |
